The values that follow come from ChEMBL document CHEMBL1124944, “Synthesis and in vitro evaluation of some modified 4-thiopyrimidine nucleosides for prevention or reversal of AIDS-associated neurological disorders” (J Med Chem, 1990).

SMILES strings stand for the structures.

What is called IC50 is the concentration that inhibits the measured activity by half. A higher IC50 goes with weaker potency. One may read the EC50 as the midpoint of the concentration-response curve. A word on the Ki: it is a measure of affinity in units of concentration, obtained from inhibition or displacement. A high value points to a looser hold on the target.

Assay [1] relates to MT2. The assay is described as follows: Concentration of the drug resulting in 50% growth inhibition of normal, uninfected cells against HIV-1 replication in MT-2 cells. As to conditions: Homo sapiens. It counts as functional, cell-based. In short, it runs like this: (§1)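 NCI cytoprotection screen: HIV added at low amounts to T4 lymphoid cells (MT-2 or CEM), allowing at least two complete replication cycles to produce cell killing. […] An AZT-treated positive control was run alongside under identical conditions.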

The test system of assay [2] is MT2. The assay is described as follows: Concentration of the drug resulting in 50% reduction of the viral cytopathic effect against HIV-1 replication in MT-2 cells. It counts as functional, cell-based. Particulars: Homo sapiens. In short, it runs like this: as §1
(In general: Protection from cytopathic effect is a common read-out in antiviral testing.)

Assay [3] deals with CCRF-CEM. The assay can be described thus: Concentration of the drug resulting in 50% reduction of the viral cytopathic effect against HIV-1 replication in CEM cells. In kind it is functional, cell-based. As to conditions: Homo sapiens. In short, it runs like this: as §1
Assay [4] has as its system CCRF-CEM. The assay can be described thus: Concentration of the drug resulting in 50% growth inhibition of normal, uninfected cells against HIV-1 replication in CEM cells. In kind it is functional, cell-based. As to conditions: Homo sapiens. In short, it runs like this: as §1
The target of another assay is Deoxycytidine kinase (Homo sapiens, UniProt P27707). The assay is described as follows: Inhibitory affect against rabbit deoxycytidine kinase and represented as molt/4F kinase. The arrangement: species or system Oryctolagus cuniculus. Particulars: target entry is the homologue from another species.
Assay [5] in a line: Ratio of PNS to the PN (Partition coefficient ratio between thio analogue to its oxo analogue). In short, it runs like this: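 Partitioning was between equal volumes of 1-octanol and 100 mM sodium phosphate pH 7.0. Phases were separated by centrifugation and each phase was quantified by UV absorbance at a wavelength chosen from spectra. The ratio is the thio analogue's partition coefficient over that of its oxo parent.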

Sequence of Deoxycytidine kinase (P27707 whole entry): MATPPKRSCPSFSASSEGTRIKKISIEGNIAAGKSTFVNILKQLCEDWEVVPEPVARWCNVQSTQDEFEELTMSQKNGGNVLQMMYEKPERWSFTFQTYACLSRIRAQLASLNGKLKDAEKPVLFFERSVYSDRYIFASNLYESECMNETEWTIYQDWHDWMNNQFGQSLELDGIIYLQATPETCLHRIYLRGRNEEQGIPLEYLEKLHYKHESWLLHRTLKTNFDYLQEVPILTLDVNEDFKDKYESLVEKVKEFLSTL

Consider `Cc1cn([C@H]2C[C@H](N=[N+]=[N-])[C@@H](CO)O2)c(=O)[nH]c1=O` [ZIDOVUDINE], for which the IC50 is above 970 µM with MT2 [1] and above 100 µM in the assay with CCRF-CEM [4]. Moreover, the values for the EC50 with MT2 [2] and in the assay with CCRF-CEM [3] were 0.18 µM and 0.00032 µM, respectively.
On Deoxycytidine kinase, `Nc1ccn([C@H]2C=C[C@@H](CO)O2)c(=O)n1` returned a Ki of 4600 µM.
Consider `O=c1[nH]c(=S)ccn1[C@H]1C=C[C@@H](CO)O1`, for which, in assay [5], the P ratio was found to be 1.23.
`O=c1[nH]c(=S)ccn1[C@H]1CC[C@@H](CO)O1`: the P ratio in assay [5] stood at 1.56.
Regarding `Cc1cn([C@H]2C=C[C@@H](CO)O2)c(=O)[nH]c1=S`, in assay [5], the P ratio is 5.39. Further, the IC50 in the assay with MT2 [1] is above 80 µM; in the assay with CCRF-CEM [4] it was above 430 µM. The EC50 in the assay with MT2 [2] was 27 µM; with CCRF-CEM [3], 39 µM.
On to `Cc1cn([C@H]2C=C[C@@H](CO)O2)c(=O)[nH]c1=O` [STAVUDINE], for which the IC50 in the assay with MT2 [1] was 71 µM; with CCRF-CEM [4], 235 µM. Also, the EC50 amounted to 2 µM in the assay on MT2 [2] and 0.8 µM in the assay on CCRF-CEM [3].
Consider `Cc1cn([C@H]2CC[C@@H](CO)O2)c(=O)[nH]c1=S`, for which the P ratio in assay [5] amounted to 6.41. The IC50 in the assay with MT2 [1] was 90 µM; in the assay with CCRF-CEM [4] it was 93 µM. The EC50 was found to be 39 µM in the assay with MT2 [2] and 31 µM with CCRF-CEM [3].
As for `Cc1cn([C@H]2C[C@H](N=[N+]=[N-])[C@@H](CO)O2)c(=O)[nH]c1=S`, in assay [5], the P ratio stood at 6.99.
